The target of experiment [1] is T1, DNA polymerase alpha subunit B (Bos taurus) (UniProt Q58D13).
T1 sequence (whole entry): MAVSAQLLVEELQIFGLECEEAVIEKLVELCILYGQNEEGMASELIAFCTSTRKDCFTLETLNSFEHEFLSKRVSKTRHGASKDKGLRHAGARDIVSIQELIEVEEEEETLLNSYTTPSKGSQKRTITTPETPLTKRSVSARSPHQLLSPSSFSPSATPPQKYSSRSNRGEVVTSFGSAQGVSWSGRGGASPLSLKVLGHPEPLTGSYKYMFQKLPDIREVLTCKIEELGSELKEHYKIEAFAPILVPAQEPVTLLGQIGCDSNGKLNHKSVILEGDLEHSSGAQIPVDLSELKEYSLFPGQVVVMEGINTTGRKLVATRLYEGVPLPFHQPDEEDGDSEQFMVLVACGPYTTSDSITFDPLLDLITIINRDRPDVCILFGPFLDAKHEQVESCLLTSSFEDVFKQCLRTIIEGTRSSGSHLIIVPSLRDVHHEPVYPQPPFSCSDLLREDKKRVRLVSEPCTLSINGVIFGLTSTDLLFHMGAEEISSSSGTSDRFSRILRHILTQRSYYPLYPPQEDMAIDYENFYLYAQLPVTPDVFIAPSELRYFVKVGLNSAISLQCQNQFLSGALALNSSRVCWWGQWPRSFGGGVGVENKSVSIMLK
The experiment in a line: Inhibition of calf DNA polymerase alpha at 200 uM. Summed up:
(§1)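 Compound dissolved in DMSO and sonicated 30 s, then held with each polymerase (final 0.05 U) in 50 mM Tris-HCl pH 7.5, 1 mM DTT, 50% glycerol, 0.1 mM EDTA at 0 °C for 10 min. Reaction with poly(dA)/oligo(dT)12-18 and dTTP ran 60 min at 37 °C (Taq at 74 °C). Activity relative to no-compound control; means ± SEM, four independent experiments.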

For experiment [2], the target named is T2, DNA polymerase lambda (Homo sapiens) (UniProt Q9UGP5).
T2 sequence (whole entry): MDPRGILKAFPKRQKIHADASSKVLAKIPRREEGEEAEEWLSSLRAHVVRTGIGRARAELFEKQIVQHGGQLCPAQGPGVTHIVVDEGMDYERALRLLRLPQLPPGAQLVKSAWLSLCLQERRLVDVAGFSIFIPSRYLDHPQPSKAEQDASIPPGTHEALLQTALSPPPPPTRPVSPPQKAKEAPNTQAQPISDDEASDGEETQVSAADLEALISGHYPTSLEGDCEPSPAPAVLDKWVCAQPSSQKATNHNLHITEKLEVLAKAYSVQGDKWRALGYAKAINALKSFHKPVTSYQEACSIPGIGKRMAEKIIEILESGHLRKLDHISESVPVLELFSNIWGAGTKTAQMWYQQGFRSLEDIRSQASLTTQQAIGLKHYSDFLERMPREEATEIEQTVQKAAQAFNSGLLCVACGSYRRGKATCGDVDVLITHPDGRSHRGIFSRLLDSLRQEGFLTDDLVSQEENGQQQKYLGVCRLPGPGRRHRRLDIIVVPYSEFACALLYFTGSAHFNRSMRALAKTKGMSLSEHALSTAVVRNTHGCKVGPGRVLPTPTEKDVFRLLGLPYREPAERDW
In words: Inhibition of human DNA polymerase lambda at 200 uM. The method, boiled down:
as §1

The species named for experiment [3] is Homo sapiens. In words: Inhibition of human DNA polymerase gamma at 200 uM. The method, boiled down:
as §1

For experiment [4], the species on record is Homo sapiens. The experiment in a line: Inhibition of human topoisomerase type 1 at 200 uM. Summed up: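 Each enzyme (0.05 U) was incubated with 200 μM compound. Activity was expressed as a percentage of the activity without compound (100%). Means ± SEM of four independent experiments.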
A further experiment has as its system Escherichia coli. The experiment in a line: Inhibition of Escherichia coli T4 DNA polymerase at 200 uM. Summed up:
as §1

In ChEMBL document CHEMBL1157184, “Hymenoic acid, a novel specific inhibitor of human DNA polymerase lambda from a fungus of Hymenochaetaceae sp” (Bioorg Med Chem, 2008) one finds Activity data, which are given here for one molecule.

Activity calls are given as the source filed them. The calls are words filed in the database; no cut-off is given here.

Regarding `C/C(=C\CC[C@H](C)C(=O)O)[C@H]1CC[C@H](C(=O)O)CC1`, the result (in experiment [1]; in the experiment filed under Homo sapiens [3]; in the experiment filed under Homo sapiens [4]; with Escherichia coli) was inactive. Also, the result in experiment [2] was Active.
